The results in this text go back to ChEMBL document CHEMBL4406820, “Novel reverse thia-analogs of fosmidomycin: Synthesis and antiplasmodial activity” (Eur J Med Chem, 2019).

Data set [1] has as its target T1, 1-deoxy-D-xylulose 5-phosphate reductoisomerase, apicoplastic (Plasmodium falciparum (isolate 3D7)) (UniProt Q8IKG4).
T1 sequence (whole entry): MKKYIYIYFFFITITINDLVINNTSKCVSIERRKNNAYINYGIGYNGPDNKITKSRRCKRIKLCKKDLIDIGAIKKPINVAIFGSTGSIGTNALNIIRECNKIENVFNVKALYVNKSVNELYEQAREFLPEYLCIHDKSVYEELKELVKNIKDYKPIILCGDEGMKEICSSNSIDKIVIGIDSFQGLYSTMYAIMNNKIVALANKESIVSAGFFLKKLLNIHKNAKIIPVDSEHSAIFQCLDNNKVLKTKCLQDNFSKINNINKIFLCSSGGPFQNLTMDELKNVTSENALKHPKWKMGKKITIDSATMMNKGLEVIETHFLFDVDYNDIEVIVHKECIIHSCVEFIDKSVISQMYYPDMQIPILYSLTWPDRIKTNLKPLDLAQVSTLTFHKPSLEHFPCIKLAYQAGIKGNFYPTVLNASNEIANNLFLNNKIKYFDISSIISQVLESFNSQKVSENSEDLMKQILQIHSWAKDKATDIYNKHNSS
Put plainly: Inhibition of recombinant Plasmodium falciparum IspC expressed in Escherichia coli using 1-deoxy-D-xylulose 5-phosphate as substrate preincubated for 7 days followed by substrate addition in presence of Tris HCL at pH 7.6 by photometric assay.

Data set [2] has as its system Plasmodium falciparum. The data set is described as follows: Antimalarial activity against asexual blood stages of Plasmodium falciparum Dd2 infected in human erythrocytes incubated for 3 days by ELISA. The format is functional, organism-based. To be noted: Dd2, 72 h. In outline: (§1)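 Asexual blood-stage P. falciparum cultured in human erythrocytes; growth measured by HRP2 double-site sandwich ELISA. IC50 values are the mean of two independent double determinations.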

Data set [3] deals with Plasmodium falciparum. The data set is described as follows: Antimalarial activity against asexual blood stages of Plasmodium falciparum 3D7 infected in human erythrocytes incubated for 3 days by ELISA. It is filed as functional, organism-based. To be noted: 3D7, 72 h. A digest of the protocol:
as §1

Data set [4] deals with T1, 1-deoxy-D-xylulose 5-phosphate reductoisomerase, apicoplastic (Plasmodium falciparum (isolate 3D7)). The data set is described as follows: Inhibition of recombinant Plasmodium falciparum IspC expressed in Escherichia coli using 1-deoxy-D-xylulose 5-phosphate as substrate preincubated for 2 days followed by substrate addition in presence of Tris HCL at pH 7.6 by photometric assay. A digest of the protocol: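 Racemate or single enantiomer (0.6–0.7 mM) held in 100 mM Tris-HCl pH 7.6 with 0.02% NaN3 at 22–23 °C. Aliquots taken at 0, 24 and 48 h and frozen at −80 °C. All aliquots then assayed in parallel for IC50 against P. falciparum IspC: 340 nm NADPH read-out with 0.5 mM DXP.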

The next data set concerns Pseudomonas aeruginosa. The data set is described as follows: Antimicrobial activity against Pseudomonas aeruginosa ATCC 27853 incubated for 18 hrs by microbroth dilution assay. The format is functional. To be noted: ATCC 27853, 18 h. In general terms: In broth dilution the organism is exposed to a series of concentrations in liquid medium.
For data set [5], the system named is Acinetobacter baumannii. Put plainly: Antimicrobial activity against Acinetobacter baumannii ATCC BAA747 incubated for 18 hrs by microbroth dilution assay. The format is functional. To be noted: ATCC BAA747, 18 h.
A short description of data set [6]: Stability of compound in pH 7.6 PBS buffer assessed as parent compound remaining incubated for 72 by HPLC analysis. The format is physicochemical. In outline:
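Compound dissolved at 1 mg/mL in phosphate buffer pH 7.6 (Ph. Eur.) and shaken at room temperature for 72 h. Samples at 0, 1, 3, 6, 24 and 72 h (n = 3) run by C18 reversed-phase HPLC with an acetonitrile/water gradient containing 0.1% TFA. Decomposition taken from the loss of peak area at 254 nm.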

The subject of data set [7] is Klebsiella pneumoniae. Put plainly: Antimicrobial activity against Klebsiella pneumoniae ATCC 13883 incubated for 18 hrs by microbroth dilution assay. To be noted: ATCC 13883, 18 h. The format is functional.
In data set [8] the test system is Escherichia coli. Put plainly: Antimicrobial activity against Escherichia coli ATCC BAA 2469 incubated for 18 hrs by microbroth dilution assay. It is filed as functional. To be noted: ATCC BAA 2469, 18 h.
In data set [9] the test system is Mycobacterium tuberculosis. The data set is described as follows: Antimycobacterial activity against Mycobacterium tuberculosis H37Rv incubated for 5 days by resazurin dye based assay. The format is functional. To be noted: 120 h.
The next data set concerns HeLa. The data set is described as follows: Cytotoxicity against human HeLa cells assessed as reduction in cell viability incubated for 24 hrs by neutral red assay. It is filed as cell-based. A digest of the protocol:
(§2)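 Cytotoxicity on HeLa monolayers quantified spectrophotometrically, given as the mean of two independent double determinations. SI is HeLa IC50 divided by the P. falciparum 3D7 IC50.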

The subject of data set [10] is Escherichia coli. Put plainly: Antimicrobial activity against Escherichia coli ATCC 25922 incubated for 18 hrs by microbroth dilution assay. To be noted: ATCC 25922, 18 h. The format is functional.
Data set [11] in a line: Apparent permeability in human Caco2 cells by LC-MS/MS analysis. It is filed as ADME, cell-based. To be noted: Caco-2. A digest of the protocol: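 Compound applied to a polarized Caco2 monolayer. Concentrations measured over time by LC-MS/MS in donor medium, acceptor medium and cells; Papp calculated. Atenolol served as a reference compound.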
(Caco-2 cells form a polarised layer with tight junctions and transporters.)

The subject of data set [12] is Acinetobacter baumannii. Put plainly: Antimicrobial activity against Acinetobacter baumannii ATCC BAA 1605 incubated for 18 hrs by microbroth dilution assay. The format is functional. To be noted: ATCC BAA 1605, 18 h.
Data set [13] deals with Klebsiella pneumoniae. The data set is described as follows: Antimicrobial activity against Klebsiella pneumoniae ATCC 700603 incubated for 18 hrs by microbroth dilution assay. To be noted: ATCC 700603, 18 h. The format is functional.
Data set [14] can be described thus: Selectivity index, ratio of IC50 for human HeLa cells to IC50 for Plasmodium falciparum 3D7. It is filed as toxicity. To be noted: read-out: Ratio IC50. In outline: as §2
Data set [15] has as its target T2, 1-deoxy-D-xylulose 5-phosphate reductoisomerase, apicoplastic (Plasmodium falciparum (isolate 3D7), UniProt Q8IKG4).
T2 sequence (Q8IKG4 whole entry): T1 sequence (whole entry)
The data set is described as follows: Inhibition of recombinant Plasmodium falciparum IspC expressed in Escherichia coli using 1-deoxy-D-xylulose 5-phosphate as substrate by photometric assay. In outline: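 P. falciparum IspC expressed in E. coli. Reaction mix: 100 mM Tris-HCl pH 7.6, 5 mM MnCl2, 5 mM DTT, 0.5 mM NADPH, 0.02 U enzyme. Inhibitor tested as a 1:3 series from 200 to 0.003 µM. Started with 0.5 mM DXP; read at 340 nm, room temperature. IC50 calculated from at least eight data points; generally two to three independent determinations.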

Data set [16] concerns the target T3, 1-deoxy-D-xylulose 5-phosphate reductoisomerase (Mycobacterium tuberculosis, UniProt P9WNS1).
T3 sequence (P9WNS1 whole entry): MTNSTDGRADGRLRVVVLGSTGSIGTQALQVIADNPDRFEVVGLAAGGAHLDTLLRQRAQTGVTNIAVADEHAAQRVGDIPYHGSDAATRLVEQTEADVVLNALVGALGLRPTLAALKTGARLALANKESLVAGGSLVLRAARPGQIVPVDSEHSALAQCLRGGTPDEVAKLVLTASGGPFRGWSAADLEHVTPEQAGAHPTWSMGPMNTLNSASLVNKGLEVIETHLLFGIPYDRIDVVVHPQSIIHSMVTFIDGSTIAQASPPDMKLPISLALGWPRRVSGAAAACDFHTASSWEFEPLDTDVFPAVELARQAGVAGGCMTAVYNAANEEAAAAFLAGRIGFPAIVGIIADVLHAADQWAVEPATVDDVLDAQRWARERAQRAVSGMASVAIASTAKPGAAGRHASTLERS
Put plainly: Inhibition of recombinant Mycobacterium tuberculosis IspC expressed in Escherichia coli M15 using 1-deoxy-D-xylulose 5-phosphate as substrate by photometric assay.

For data set [17], the target named is T4, 1-deoxy-D-xylulose 5-phosphate reductoisomerase (Escherichia coli, UniProt W8T2T2).
T4 sequence (W8T2T2 whole entry): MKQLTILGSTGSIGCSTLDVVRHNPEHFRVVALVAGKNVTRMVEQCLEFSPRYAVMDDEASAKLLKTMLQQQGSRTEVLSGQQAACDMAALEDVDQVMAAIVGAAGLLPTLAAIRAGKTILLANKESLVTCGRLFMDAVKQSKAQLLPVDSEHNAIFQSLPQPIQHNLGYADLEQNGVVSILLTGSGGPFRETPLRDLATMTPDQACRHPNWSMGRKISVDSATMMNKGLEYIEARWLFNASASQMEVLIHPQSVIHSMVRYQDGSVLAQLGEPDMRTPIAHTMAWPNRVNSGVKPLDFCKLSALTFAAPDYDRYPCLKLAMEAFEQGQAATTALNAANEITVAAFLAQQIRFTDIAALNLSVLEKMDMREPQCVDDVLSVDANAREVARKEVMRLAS
The data set is described as follows: Inhibition of recombinant Escherichia coli IspC expressed in Escherichia coli M15 using 1-deoxy-D-xylulose 5-phosphate as substrate by photometric assay. A digest of the protocol: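 E. coli IspC, His-tagged, expressed in E. coli M15 pREP4 (IPTG 1 mM, 36 h at 20 °C) and purified by Ni2+-chelate chromatography to about 95% purity. Reaction mix: 100 mM Tris-HCl pH 7.6, 5 mM MnCl2, 5 mM DTT, 0.5 mM NADPH, 0.02 U enzyme. Inhibitor tested as a 1:3 series from 200 to 0.003 µM. Started with 0.5 mM DXP; NADPH consumption read at 340 nm, room temperature. IC50 fitted from at least eight points.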

The source made the active and inactive calls. The rule behind the calls is not given here.

Broadly, the IC50 is the point on the concentration scale where inhibition reaches its midpoint. On to `CN(O)C(=O)CS[C@@H](c1ccccc1)P(=O)(O)O`, for which the inhibition result in [1] and in [4] was “Active” in each case. The IC50 with Plasmodium falciparum [2] was 0.14 µM; in the data set with Plasmodium falciparum [3], 0.087 µM.
As to `CN(O)C(=O)CS[C@H](c1ccccc1)P(=O)(O)O`, the inhibition result in [1] and in data set [4] was “Active” in each case. Moreover, the IC50 with Plasmodium falciparum [2] and in the data set with Plasmodium falciparum [3] was greater than 130 µM throughout.
In general, MIC refers to the lowest concentration found to suppress growth. In general, Papp refers to a coefficient for how fast a substance crosses the barrier. Take `CN(O)C(=O)CSC(c1ccccc1)P(=O)(O)O` (racemic): the MIC (against Pseudomonas aeruginosa; with Acinetobacter baumannii [5]; in the data set on Klebsiella pneumoniae [7]; in the data set on Escherichia coli [8]; in data set [9]; against Escherichia coli [10]) was greater than 100 µM throughout. For the same molecule, the MIC in the data set with Acinetobacter baumannii [12] and against Klebsiella pneumoniae [13] was greater than 100 µM each time. Further, the Stability in [6] is greater than 95%. Also, the IC50 in the data set on HeLa was greater than 1000 µM; with Plasmodium falciparum [2], 0.26 µM; in the data set with Plasmodium falciparum [3], 0.19 µM. In addition, the Papp in [11] turned out to be 0.14 ×10⁻⁶ cm/s. Moreover, in data set [14], the selectivity ratio is greater than 37000.
With `Cc1ccc(C(SCC(=O)NO)P(=O)(O)O)cc1` (racemic), the MIC (in the data set on Pseudomonas aeruginosa; with Acinetobacter baumannii [5]; with Klebsiella pneumoniae [7]; in the data set with Escherichia coli [8]; in data set [9]; in the data set with Escherichia coli [10]) was greater than 100 µM throughout. The MIC in the data set on Acinetobacter baumannii [12] and with Klebsiella pneumoniae [13] was greater than 100 µM each time. Also, the IC50 in data set [15] was 0.032 µM; in data set [16] it was 8.2 µM; in data set [17], 0.29 µM; in the data set with HeLa, greater than 1000 µM; in the data set on Plasmodium falciparum [2], 8 µM; in the data set with Plasmodium falciparum [3] it was 6.5 µM. Further, the selectivity ratio in data set [14] was greater than 150.
For the molecule `COc1cc(OC)cc(C(SCC(=O)NO)P(=O)(O)O)c1` (racemic), the MIC (in the data set with Pseudomonas aeruginosa; in the data set on Acinetobacter baumannii [5]; against Klebsiella pneumoniae [7]; in the data set on Escherichia coli [8]; in data set [9]; in the data set on Escherichia coli [10]) was greater than 100 µM in each case. The MIC in the data set with Acinetobacter baumannii [12] and in the data set on Klebsiella pneumoniae [13] was greater than 100 µM each time. Besides, the IC50 in data set [15] was 0.024 µM; in data set [16], 44 µM; in data set [17] it was 0.68 µM; in the data set on HeLa, greater than 1000 µM; in the data set with Plasmodium falciparum [2] it was 0.27 µM; with Plasmodium falciparum [3], 0.33 µM. The selectivity ratio in [14] was greater than 3000.
As for `O=C(CSC(c1cc(F)cc(F)c1)P(=O)(O)O)NO` (racemic), the MIC (with Pseudomonas aeruginosa; against Acinetobacter baumannii [5]; in the data set with Klebsiella pneumoniae [7]; with Escherichia coli [8]; in data set [9]; in the data set with Escherichia coli [10]) was greater than 100 µM each time. For the same molecule, the MIC against Acinetobacter baumannii [12] and against Klebsiella pneumoniae [13] was greater than 100 µM each time. Further, the IC50 in data set [15] was 0.011 µM; in data set [16], 0.32 µM; in data set [17] it was 0.013 µM; with HeLa, greater than 1000 µM; with Plasmodium falciparum [2], 0.87 µM; in the data set with Plasmodium falciparum [3], 1.2 µM. For the same molecule, the selectivity ratio in data set [14] is greater than 810.
